Measured values reported in ChEMBL document CHEMBL5661976 (Cancer Res, 2007).
The source made the active and inactive calls. No cut-off for these calls is given here.

Columns and labels:
NIH3T3 [1] = conditions: Mus musculus, dose 1-10000 nmol/L, time 6.25 hrs
[2] = target: Serine/threonine-protein kinase Chk1 (Homo sapiens, UniProt O14757); assay: Inhibition of recombinant CHK1 (unknown origin)
[3] = target: Ribosomal protein S6 kinase alpha-1 (Homo sapiens, UniProt Q15418); assay: Inhibition of recombinant MAPKAP-K1a (unknown origin)
[4] = target: Serine/threonine-protein kinase Sgk1 (Homo sapiens, UniProt O00141); assay: Inhibition of recombinant SGK (unknown origin)
NIH3T3 [5] = conditions: Mus musculus, dose 1-10000 nmol/L, time 6.25 hrs; remark: listed apart in the source
BaF3 [6] = assay: cells; assay type: functional, cell-based; conditions: Mus musculus, BaF3, 72 h
NCI-H3255 [7] = assay: cells; assay type: functional, cell-based; conditions: Homo sapiens, NCI-H3255, 72 h
NCI-H3255 [8] = assay: cells; assay type: functional, cell-based; conditions: Homo sapiens, NCI-H3255, 72 h; remark: listed apart in the source
[9] = target: Mitogen-activated protein kinase 12 (Homo sapiens, UniProt P53778); assay: Inhibition of recombinant SAPK3/p38gamma (unknown origin)
NIH3T3 [10] = assay: Inhibition of ERBB2 Ins774YVMA mutant (unknown origin) expressed in mouse NIH3T3 cells assessed as inhibition of ERBB2 phosphorylation at 100 to 10000 nmol/L incubated for 6 hrs by Western blotting analysis; assay type: cell-based; conditions: dose 100-10000 nmol/L
NCI-H3255 [11] = assay: Induction of apoptosis in human NCI-H3255 cells assessed as increase in cleavage of PARP at 1 micromol/L incubated for 72 hrs by Western blotting analysis; assay type: functional, cell-based; conditions: dose 1.0 µmol/L
cells [12] = assay type: functional, cell-based; conditions: Homo sapiens, NCI-H820, 72 h
H322 = assay: cells; assay type: functional, cell-based; conditions: Homo sapiens, NCI-H322, 72 h
[13] = target: Serine/threonine-protein kinase Nek6 (Homo sapiens, UniProt Q9HC98); assay: Inhibition of recombinant NEK6 (unknown origin)
BaF3 [14] = assay: cells; assay type: functional, cell-based; conditions: Mus musculus, BaF3, 72 h; remark: listed apart in the source
[15] = target: Mitogen-activated protein kinase 14 (Homo sapiens, UniProt Q16539); assay: Inhibition of recombinant SAPK2a/p38 (unknown origin)
BaF3 [16] = assay: cells; assay type: functional, cell-based; conditions: Mus musculus, BaF3, 72 h; remark: listed apart in the source
Wee1-like protein kinase = Wee1-like protein kinase (Homo sapiens, UniProt P30291); assay: Inhibition of recombinant Wee1 (unknown origin)
NCI-H3255 [17] = assay: cells; assay type: functional, cell-based; conditions: Homo sapiens, NCI-H3255, 72 h; remark: listed apart in the source
BaF3 [18] = assay: cells; assay type: functional, cell-based; conditions: Mus musculus, BaF3, 72 h; remark: listed apart in the source
[19] = Inhibition of recombinant Akt (unknown origin); set-up: species or system Homo sapiens
[20] = Inhibition of recombinant Bir Kinase (unknown origin); set-up: species or system Homo sapiens
[21] = target: Dual specificity mitogen-activated protein kinase kinase 1 (Homo sapiens, UniProt Q02750); assay: Inhibition of recombinant MEK1 (unknown origin)
[22] = target: Mitogen-activated protein kinase 11 (Homo sapiens, UniProt Q15759); assay: Inhibition of recombinant SAPK2b/p38beta2 (unknown origin)
BaF3 [23] = assay: cells; assay type: functional, cell-based; conditions: Mus musculus, BaF3, 72 h; remark: listed apart in the source
NIH3T3 [24] = conditions: Mus musculus, dose 1-10000 nmol/L, time 6.25 hrs; remark: listed apart in the source
Calu-3 = assay: cells; assay type: functional, cell-based; conditions: Homo sapiens, Calu-3, 72 h
HCC827 [25] = assay: cells; assay type: functional, cell-based; conditions: Homo sapiens, HCC827, 72 h
[26] = target: Cyclin-dependent kinase 4/cyclin D (Homo sapiens, UniProt P11802); assay: Inhibition of recombinant CDK4/Cyclin D (unknown origin); assay type: protein-complex assay
NCI-H441 = assay: cells; assay type: functional, cell-based; conditions: Homo sapiens, NCI-H441, 72 h
BaF3 [27] = assay: cells; assay type: functional, cell-based; conditions: Mus musculus, BaF3, 72 h; remark: listed apart in the source
BaF3 [28] = assay: cells; assay type: functional, cell-based; conditions: Mus musculus, BaF3, 72 h; remark: listed apart in the source
BaF3 [29] = assay: cells; assay type: functional, cell-based; conditions: Mus musculus, BaF3, 72 h; remark: listed apart in the source
[30] = target: Insulin-like growth factor 1 receptor (Homo sapiens, UniProt P08069); assay: Inhibition of recombinant IGF1R (unknown origin)
cells [31] = assay type: functional, cell-based; conditions: Homo sapiens, NCI-H1781, 72 h
[32] = target: Protein kinase C alpha type (Homo sapiens, UniProt P17252); assay: Inhibition of recombinant PKCa (unknown origin)
cells [33] = assay type: functional, cell-based; conditions: Homo sapiens, NCI-H1819, 72 h
[34] = target: MAP kinase-activated protein kinase 2 (Homo sapiens, UniProt P49137); assay: Inhibition of recombinant MAPKAP-K2 (unknown origin)
[35] = target: Tyrosine-protein kinase CSK (Homo sapiens, UniProt P41240); assay: Inhibition of recombinant CSK (unknown origin)
A549 = assay: cells; assay type: functional, cell-based; conditions: Homo sapiens, A549, 72 h
HCC827 [36] = assay: Antiproliferative activity against human HCC827 cells harboring EGFR Del E746_A750 mutant transfected with GFP assessed as inhibition of cell growth incubated for 72 hrs by MTS assay; assay type: functional, cell-based; conditions: HCC827, 72 h
Method in brief: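 MTS viable-cell assay (bioreduction to soluble formazan, spectrophotometric read) after 72 h drug exposure; cell numbers set empirically.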

Chain of Mitogen-activated protein kinase 11 (Q15759 whole entry): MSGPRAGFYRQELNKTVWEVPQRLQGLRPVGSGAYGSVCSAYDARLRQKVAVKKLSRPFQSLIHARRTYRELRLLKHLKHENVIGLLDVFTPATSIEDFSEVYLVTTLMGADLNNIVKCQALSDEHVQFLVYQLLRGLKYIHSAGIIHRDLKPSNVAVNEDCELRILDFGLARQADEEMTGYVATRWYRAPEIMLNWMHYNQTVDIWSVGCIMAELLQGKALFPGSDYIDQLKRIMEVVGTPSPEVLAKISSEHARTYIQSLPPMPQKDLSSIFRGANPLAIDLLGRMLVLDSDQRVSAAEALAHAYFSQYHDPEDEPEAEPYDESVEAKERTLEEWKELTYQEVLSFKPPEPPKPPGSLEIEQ
Chain of MAP kinase-activated protein kinase 2 (P49137 whole entry): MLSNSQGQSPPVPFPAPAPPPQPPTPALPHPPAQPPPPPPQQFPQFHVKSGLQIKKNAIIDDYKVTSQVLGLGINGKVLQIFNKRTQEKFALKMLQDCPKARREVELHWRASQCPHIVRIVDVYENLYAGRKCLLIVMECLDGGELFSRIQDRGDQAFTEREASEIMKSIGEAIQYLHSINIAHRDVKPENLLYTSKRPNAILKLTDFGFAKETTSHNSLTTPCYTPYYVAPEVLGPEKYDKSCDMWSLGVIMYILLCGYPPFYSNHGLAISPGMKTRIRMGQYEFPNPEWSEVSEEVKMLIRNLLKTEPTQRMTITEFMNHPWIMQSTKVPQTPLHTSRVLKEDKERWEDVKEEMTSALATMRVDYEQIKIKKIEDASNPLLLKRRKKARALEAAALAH
Chain of Serine/threonine-protein kinase Sgk1 (O00141 whole entry): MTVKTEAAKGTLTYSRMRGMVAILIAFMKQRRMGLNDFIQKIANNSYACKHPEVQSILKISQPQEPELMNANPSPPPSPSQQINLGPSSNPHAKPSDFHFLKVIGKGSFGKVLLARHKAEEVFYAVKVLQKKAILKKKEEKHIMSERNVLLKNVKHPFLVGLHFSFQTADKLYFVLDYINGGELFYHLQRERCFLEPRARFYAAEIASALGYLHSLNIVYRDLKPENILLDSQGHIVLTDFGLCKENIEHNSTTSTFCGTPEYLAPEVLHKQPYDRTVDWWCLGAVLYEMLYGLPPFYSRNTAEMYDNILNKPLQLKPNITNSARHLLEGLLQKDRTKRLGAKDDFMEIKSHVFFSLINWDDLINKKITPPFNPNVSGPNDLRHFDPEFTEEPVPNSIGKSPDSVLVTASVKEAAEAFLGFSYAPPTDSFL
Chain of Dual specificity mitogen-activated protein kinase kinase 1 (Q02750 whole entry): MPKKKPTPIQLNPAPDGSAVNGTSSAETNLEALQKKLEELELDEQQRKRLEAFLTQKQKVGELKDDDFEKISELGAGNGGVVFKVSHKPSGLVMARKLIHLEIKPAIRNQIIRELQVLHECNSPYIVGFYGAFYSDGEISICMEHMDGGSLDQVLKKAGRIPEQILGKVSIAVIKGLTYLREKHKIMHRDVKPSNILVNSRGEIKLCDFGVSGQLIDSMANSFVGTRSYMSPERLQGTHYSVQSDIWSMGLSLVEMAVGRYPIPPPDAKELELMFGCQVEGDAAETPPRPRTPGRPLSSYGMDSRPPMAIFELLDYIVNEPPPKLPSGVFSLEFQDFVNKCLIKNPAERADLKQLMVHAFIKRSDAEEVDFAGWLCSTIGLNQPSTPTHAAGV
Chain of Insulin-like growth factor 1 receptor (P08069 31-736 limits assumed): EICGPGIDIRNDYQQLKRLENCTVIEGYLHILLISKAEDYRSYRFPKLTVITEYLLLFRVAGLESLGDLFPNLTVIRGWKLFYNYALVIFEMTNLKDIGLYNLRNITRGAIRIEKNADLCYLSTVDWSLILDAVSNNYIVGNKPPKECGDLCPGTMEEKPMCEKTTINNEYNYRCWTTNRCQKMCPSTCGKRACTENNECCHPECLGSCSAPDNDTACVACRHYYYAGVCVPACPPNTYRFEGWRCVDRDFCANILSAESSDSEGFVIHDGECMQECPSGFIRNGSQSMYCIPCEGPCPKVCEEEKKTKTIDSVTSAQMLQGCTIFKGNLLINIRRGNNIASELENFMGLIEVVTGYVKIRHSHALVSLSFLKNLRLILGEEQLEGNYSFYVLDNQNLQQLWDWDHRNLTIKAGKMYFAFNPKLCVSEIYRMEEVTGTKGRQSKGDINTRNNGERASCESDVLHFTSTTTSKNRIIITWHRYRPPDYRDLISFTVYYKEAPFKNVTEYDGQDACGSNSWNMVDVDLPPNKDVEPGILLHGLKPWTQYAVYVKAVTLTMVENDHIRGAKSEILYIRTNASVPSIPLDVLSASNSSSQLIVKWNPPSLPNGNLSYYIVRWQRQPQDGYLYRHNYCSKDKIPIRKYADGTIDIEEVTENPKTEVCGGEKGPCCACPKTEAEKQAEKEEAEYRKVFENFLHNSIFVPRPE
Chain of Insulin-like growth factor 1 receptor (P08069 741-1367 limits assumed): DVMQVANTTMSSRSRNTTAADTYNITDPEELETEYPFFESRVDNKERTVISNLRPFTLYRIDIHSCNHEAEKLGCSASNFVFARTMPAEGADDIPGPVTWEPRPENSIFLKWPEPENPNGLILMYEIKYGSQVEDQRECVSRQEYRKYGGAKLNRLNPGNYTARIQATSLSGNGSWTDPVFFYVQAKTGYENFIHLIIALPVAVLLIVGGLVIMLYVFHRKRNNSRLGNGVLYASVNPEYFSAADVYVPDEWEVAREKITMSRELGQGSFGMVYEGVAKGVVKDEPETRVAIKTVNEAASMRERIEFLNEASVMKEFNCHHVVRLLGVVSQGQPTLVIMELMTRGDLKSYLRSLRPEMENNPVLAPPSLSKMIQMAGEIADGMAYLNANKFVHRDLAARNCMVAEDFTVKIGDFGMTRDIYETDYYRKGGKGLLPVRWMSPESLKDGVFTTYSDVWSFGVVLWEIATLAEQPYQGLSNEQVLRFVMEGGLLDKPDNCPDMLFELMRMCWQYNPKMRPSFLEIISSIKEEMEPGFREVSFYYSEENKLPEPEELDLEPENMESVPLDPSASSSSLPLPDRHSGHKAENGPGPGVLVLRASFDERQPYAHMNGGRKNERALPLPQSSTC
Chain of Mitogen-activated protein kinase 12 (P53778 whole entry): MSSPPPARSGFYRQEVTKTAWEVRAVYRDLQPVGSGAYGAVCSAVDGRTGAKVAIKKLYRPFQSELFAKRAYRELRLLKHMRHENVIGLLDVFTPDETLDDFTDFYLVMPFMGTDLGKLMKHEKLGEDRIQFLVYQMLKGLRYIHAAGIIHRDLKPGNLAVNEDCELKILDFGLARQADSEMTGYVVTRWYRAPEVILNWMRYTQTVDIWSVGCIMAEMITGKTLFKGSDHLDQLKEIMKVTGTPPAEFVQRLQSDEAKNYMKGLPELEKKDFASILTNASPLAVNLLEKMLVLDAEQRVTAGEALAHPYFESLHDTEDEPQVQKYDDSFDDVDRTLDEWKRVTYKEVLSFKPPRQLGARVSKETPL
Chain of Serine/threonine-protein kinase Chk1 (O14757 whole entry): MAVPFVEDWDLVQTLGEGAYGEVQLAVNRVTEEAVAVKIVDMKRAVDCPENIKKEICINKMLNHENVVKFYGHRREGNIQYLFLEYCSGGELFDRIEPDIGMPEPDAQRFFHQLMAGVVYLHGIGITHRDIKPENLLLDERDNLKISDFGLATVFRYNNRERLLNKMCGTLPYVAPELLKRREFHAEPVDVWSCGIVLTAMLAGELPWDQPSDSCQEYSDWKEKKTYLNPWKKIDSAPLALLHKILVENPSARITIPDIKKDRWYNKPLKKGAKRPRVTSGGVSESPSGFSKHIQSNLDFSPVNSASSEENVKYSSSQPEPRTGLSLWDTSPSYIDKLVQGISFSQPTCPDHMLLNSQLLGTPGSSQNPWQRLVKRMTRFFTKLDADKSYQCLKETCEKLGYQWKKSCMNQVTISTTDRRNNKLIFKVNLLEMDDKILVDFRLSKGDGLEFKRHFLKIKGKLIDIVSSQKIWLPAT
Chain of Ribosomal protein S6 kinase alpha-1 (Q15418 whole entry): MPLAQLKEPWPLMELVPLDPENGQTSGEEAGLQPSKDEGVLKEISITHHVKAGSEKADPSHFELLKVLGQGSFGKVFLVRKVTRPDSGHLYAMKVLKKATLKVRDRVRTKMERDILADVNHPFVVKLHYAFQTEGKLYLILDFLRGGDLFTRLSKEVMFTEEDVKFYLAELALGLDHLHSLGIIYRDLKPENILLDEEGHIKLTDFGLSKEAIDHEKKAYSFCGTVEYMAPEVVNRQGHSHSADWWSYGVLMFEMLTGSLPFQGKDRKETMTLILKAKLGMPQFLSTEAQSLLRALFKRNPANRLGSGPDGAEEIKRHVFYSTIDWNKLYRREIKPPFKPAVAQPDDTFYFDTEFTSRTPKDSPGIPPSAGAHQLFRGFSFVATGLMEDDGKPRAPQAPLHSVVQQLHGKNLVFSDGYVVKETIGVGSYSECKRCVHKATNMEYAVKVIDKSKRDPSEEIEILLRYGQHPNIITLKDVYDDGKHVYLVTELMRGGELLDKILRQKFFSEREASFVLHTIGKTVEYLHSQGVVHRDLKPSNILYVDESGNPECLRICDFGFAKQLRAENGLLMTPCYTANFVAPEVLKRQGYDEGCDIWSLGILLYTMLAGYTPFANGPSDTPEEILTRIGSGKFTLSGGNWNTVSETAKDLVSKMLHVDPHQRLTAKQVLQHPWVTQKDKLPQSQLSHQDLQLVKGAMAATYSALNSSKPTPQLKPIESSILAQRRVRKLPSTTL
Chain of Mitogen-activated protein kinase 14 (Q16539 whole entry): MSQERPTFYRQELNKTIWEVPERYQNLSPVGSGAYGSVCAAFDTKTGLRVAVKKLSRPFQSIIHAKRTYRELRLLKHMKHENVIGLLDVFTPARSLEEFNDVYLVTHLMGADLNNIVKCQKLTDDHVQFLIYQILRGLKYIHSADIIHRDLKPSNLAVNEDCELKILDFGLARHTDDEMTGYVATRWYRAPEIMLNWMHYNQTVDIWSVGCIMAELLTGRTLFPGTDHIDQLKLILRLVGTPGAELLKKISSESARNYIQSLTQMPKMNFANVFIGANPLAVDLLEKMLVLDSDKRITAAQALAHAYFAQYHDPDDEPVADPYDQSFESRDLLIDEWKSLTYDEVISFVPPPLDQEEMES

Structure (SMILES): COc1cc2ncnc(Nc3ccc(F)c(Cl)c3)c2cc1NC(=O)/C=C/CN1CCCCC1 [DACOMITINIB ANHYDROUS]
- inhibition (NIH3T3 [1]): Active
- IC50 [2]: > 10000 nM
- IC50 [3]: > 10000 nM
- IC50 [4]: > 10000 nM
- inhibition (NIH3T3 [5]): Active
- IC50 (BaF3 [6]): < 1 nM
- IC50 (NCI-H3255 [7]): 137 nM
- IC50 (NCI-H3255 [8]): 1620 nM
- IC50 [9]: > 10000 nM
- inhibition (NIH3T3 [10]): Active
- Activity (NCI-H3255 [11]): Active
- IC50 (cells [12]): 930 nM
- IC50 (H322): > 10000 nM
- IC50 [13]: > 10000 nM
- IC50 (BaF3 [14]): 230 nM
- IC50 [15]: > 10000 nM
- IC50 (BaF3 [16]): 140 nM
- IC50 (Wee1-like protein kinase): > 10000 nM
- IC50 (NCI-H3255 [17]): 1570 nM
- IC50 (BaF3 [18]): 2 nM
- IC50 [19]: > 40000 nM
- IC50 [20]: > 40000 nM
- IC50 [21]: > 40000 nM
- IC50 [22]: > 10000 nM
- IC50 (BaF3 [23]): 270 nM
- inhibition (NIH3T3 [24]): Active
- IC50 (Calu-3): 63 nM
- IC50 (HCC827 [25]): 83 nM
- IC50 [26]: > 40000 nM
- IC50 (NCI-H441): 4000 nM
- IC50 (BaF3 [27]): 330 nM
- IC50 (BaF3 [28]): 1.9 nM
- IC50 (BaF3 [29]): 1.4 nM
- IC50 [30]: > 40000 nM
- IC50 (cells [31]): 275 nM
- IC50 [32]: > 10000 nM
- IC50 (cells [33]): 29 nM
- IC50 [34]: > 10000 nM
- IC50 [35]: > 10000 nM
- IC50 (A549): > 10000 nM
- IC50 (HCC827 [36]): 2 nM
